From ChEMBL document CHEMBL1135467 (J Med Chem, 2002)

Key:
Mu-type opioid receptor [1] = molecular target: T1, Mu-type opioid receptor (Rattus norvegicus, UniProt P33535); assay: Inhibitory activity against [3H]DAMGO binding to Opioid receptor mu 1 in rat brain membranes; type: cell membranes
How it was run: (§1)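 Rat brain minus cerebellum homogenised in 0.32 M sucrose/10 mM Tris-HCl and spun. The pellet was preincubated 1 h to strip endogenous opioids. GF/B filtration, scintillation counting.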

Mu-type opioid receptor [2] = molecular target: T1, Mu-type opioid receptor; assay: Binding affinity towards Opioid receptor mu 1 by displacing [3H]DAMGO in rat brain membranes.; type: cell membranes; how it was run: as §1
[3] = Potency for inhibition of forskolin-stimulated cyclic AMP accumulation in SH-SY5Y cells; type: functional, cell-based; details: Homo sapiens
How it was run: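 SH-SY5Y cells at 85-100% confluence in 24-well plates, in serum-free F12/DMEM with 0.5 mM IBMX, protease inhibitors and DADLE δ-blocker, 10 min at 37 °C. Then 10 µM forskolin plus ligand over a concentration range, 15 min at 37 °C. Ethanol extraction, cAMP measured by commercial kit. Triplicate wells averaged, IC50 fitted.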

T1 sequence (P33535 whole entry): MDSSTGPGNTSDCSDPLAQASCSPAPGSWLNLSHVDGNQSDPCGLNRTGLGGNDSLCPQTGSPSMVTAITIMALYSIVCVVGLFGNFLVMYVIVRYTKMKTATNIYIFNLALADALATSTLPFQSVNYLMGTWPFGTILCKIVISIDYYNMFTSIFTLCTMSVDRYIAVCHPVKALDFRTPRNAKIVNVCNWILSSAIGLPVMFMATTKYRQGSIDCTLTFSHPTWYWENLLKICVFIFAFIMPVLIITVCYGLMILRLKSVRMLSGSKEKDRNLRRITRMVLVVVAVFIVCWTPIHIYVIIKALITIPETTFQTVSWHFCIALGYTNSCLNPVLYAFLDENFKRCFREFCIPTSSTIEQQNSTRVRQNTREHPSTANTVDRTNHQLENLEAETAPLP

In the case of `NC(=O)[C@H](Cc1ccccc1)NC(=O)[C@H](Cc1c[nH]c2ccccc12)NC(=O)[C@@H]1CCCN1C(=O)C[C@@H](N)Cc1ccc(O)cc1`, the IC50 (Mu-type opioid receptor [1]) is reported as 990 nM and the Ki (Mu-type opioid receptor [2]) is reported as 26 nM.
With `NC(=O)[C@H](Cc1ccccc1)NC(=O)[C@H](Cc1c[nH]c2ccccc12)NC(=O)C[C@H]1CCCN1C(=O)[C@@H](N)Cc1ccc(O)cc1` the IC50 (Mu-type opioid receptor [1]) was 79 nM, the Ki (Mu-type opioid receptor [2]) was 67 nM and the IC50 [3] was 45 nM.
In the case of `NC(=O)[C@H](Cc1ccccc1)NC(=O)[C@H](Cc1c[nH]c2ccccc12)NC(=O)C[C@@H]1CCCN1C(=O)[C@@H](N)Cc1ccc(O)cc1`, the IC50 (Mu-type opioid receptor [1]) is reported as 4 nM, the Ki (Mu-type opioid receptor [2]) is reported as 2.1 nM and the IC50 [3] is reported as 6.53 nM.
In the case of `NC(=O)C[C@H](Cc1ccccc1)NC(=O)[C@H](Cc1c[nH]c2ccccc12)NC(=O)[C@@H]1CCCN1C(=O)[C@@H](N)Cc1ccc(O)cc1`, the IC50 (Mu-type opioid receptor [1]) is reported as 80.1 nM and the Ki (Mu-type opioid receptor [2]) is reported as 79 nM.
With `NC(=O)[C@H](Cc1ccccc1)NC(=O)C[C@H](Cc1c[nH]c2ccccc12)NC(=O)[C@@H]1CCCN1C(=O)[C@@H](N)Cc1ccc(O)cc1` the IC50 (Mu-type opioid receptor [1]) was 23.3 nM and the Ki (Mu-type opioid receptor [2]) was 73 nM.
For `C[C@@H](NC(=O)[C@@H](N)Cc1ccc(O)cc1)C(=O)NCC(=O)N(C)[C@@H](Cc1ccccc1)C(=O)NCCO` [DAMGO], the IC50 [3] was 1.1 nM.
`NC(=O)[C@H](Cc1ccccc1)NC(=O)[C@H](Cc1c[nH]c2ccccc12)NC(=O)[C@@H]1CCCN1C(=O)[C@@H](N)Cc1ccc(O)cc1` [ENDOMORPHIN-1] showed an IC50 [3] of 19.1 nM.
